# According to ChEMBL document CHEMBL4689842, “EUbOPEN Chemogenomics Library wave 1” (2021):
# Tested on: Fibroblast
# Assay: Multiplex assay against human fibroblast
# Type: toxicity, cell-based
# How it was run: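 Compound was added to live cells that had been stained at seeding with Hoechst33342, BioTracker Green Microtubule Cytoskeleton Dye, MitoTracker Red and Annexin V Alexa Fluor 680, and imaging followed on a CQ1 microscope at 37°C and 5% CO2. CellPathfinder machine-learning gating divided cells into Hoechst high-intensity objects or normal cells, normal cells into healthy, pyknosed or fragmented nuclei, and pyknosed cells into mitotic or apoptotic. Tubulin, mitochondrial-mass and membrane-permeability phenotypes are per cents of healthy-nucleus cells.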
# [1] = 12 h, 1 µM, compound concentration 1 uM, replicate 1
# [2] = 12 h, 1 µM, compound concentration 1 uM, replicate 2
# [3] = 12 h, 10 µM, compound concentration 10 uM, replicate 1
# [4] = 12 h, 10 µM, compound concentration 10 uM, replicate 2
# [5] = 24 h, 1 µM, compound concentration 1 uM, replicate 1
# [6] = 24 h, 1 µM, compound concentration 1 uM, replicate 2
# [7] = 24 h, 10 µM, compound concentration 10 uM, replicate 1
# [8] = 24 h, 10 µM, compound concentration 10 uM, replicate 2
# [9] = 48 h, 1 µM, compound concentration 1 uM, replicate 1
# [10] = 48 h, 1 µM, compound concentration 1 uM, replicate 2
# [11] = 48 h, 10 µM, compound concentration 10 uM, replicate 1
# [12] = 48 h, 10 µM, compound concentration 10 uM, replicate 2
smiles,measurement,setting,value
CN1CCN(Cc2ccc(Nc3ncc(Cl)c(Nc4ccccc4S(=O)(=O)N(C)C)n3)cc2)CC1 [DUBERMATINIB],Population Apoptotic (%),[1],54%
same,Population Fragmented Nuclei (%),[1],27%
same,Population Healthy Nuclei (%),[1],50%
same,Population Hoechst High Intensity Objects (%),[1],12%
same,Population Membrane Permeable-Phenotype (%),[1],41%
same,Population Mitochondria Different-Phenotype (%),[1],3%
same,Population Mitotic Cells (%),[1],45%
same,Population Normal (%),[1],87%
same,Population Pyknosed Nuclei (%),[1],21%
same,Population Tubulin-Different-Phenotype (%),[1],41%
same,Total Cell Count,[1],126
same,Population Apoptotic (%),[2],100%
same,Population Fragmented Nuclei (%),[2],13%
same,Population Healthy Nuclei (%),[2],83%
same,Population Hoechst High Intensity Objects (%),[2],10%
same,Population Membrane Permeable-Phenotype (%),[2],4%
same,Population Mitochondria Different-Phenotype (%),[2],16%
same,Population Mitotic Cells (%),[2],0%
same,Population Normal (%),[2],89%
same,Population Pyknosed Nuclei (%),[2],2%
same,Population Tubulin-Different-Phenotype (%),[2],11%
same,Total Cell Count,[2],65
same,Population Apoptotic (%),[3],72%
same,Population Fragmented Nuclei (%),[3],18%
same,Population Healthy Nuclei (%),[3],57%
same,Population Hoechst High Intensity Objects (%),[3],14%
same,Population Membrane Permeable-Phenotype (%),[3],22%
same,Population Mitochondria Different-Phenotype (%),[3],11%
same,Population Mitotic Cells (%),[3],28%
same,Population Normal (%),[3],85%
same,Population Pyknosed Nuclei (%),[3],23%
same,Population Tubulin-Different-Phenotype (%),[3],56%
same,Total Cell Count,[3],125
same,Population Apoptotic (%),[4],73%
same,Population Fragmented Nuclei (%),[4],45%
same,Population Healthy Nuclei (%),[4],31%
same,Population Hoechst High Intensity Objects (%),[4],9%
same,Population Membrane Permeable-Phenotype (%),[4],28%
same,Population Mitochondria Different-Phenotype (%),[4],38%
same,Population Mitotic Cells (%),[4],26%
same,Population Normal (%),[4],90%
same,Population Pyknosed Nuclei (%),[4],22%
same,Population Tubulin-Different-Phenotype (%),[4],42%
same,Total Cell Count,[4],91
same,Population Apoptotic (%),[5],70%
same,Population Fragmented Nuclei (%),[5],28%
same,Population Healthy Nuclei (%),[5],57%
same,Population Hoechst High Intensity Objects (%),[5],11%
same,Population Membrane Permeable-Phenotype (%),[5],31%
same,Population Mitochondria Different-Phenotype (%),[5],5%
same,Population Mitotic Cells (%),[5],29%
same,Population Normal (%),[5],88%
same,Population Pyknosed Nuclei (%),[5],14%
same,Population Tubulin-Different-Phenotype (%),[5],37%
same,Total Cell Count,[5],137
same,Population Apoptotic (%),[6],0%
same,Population Fragmented Nuclei (%),[6],11%
same,Population Healthy Nuclei (%),[6],83%
same,Population Hoechst High Intensity Objects (%),[6],6%
same,Population Membrane Permeable-Phenotype (%),[6],4%
same,Population Mitochondria Different-Phenotype (%),[6],36%
same,Population Mitotic Cells (%),[6],100%
same,Population Normal (%),[6],93%
same,Population Pyknosed Nuclei (%),[6],4%
same,Population Tubulin-Different-Phenotype (%),[6],14%
same,Total Cell Count,[6],70
same,Population Apoptotic (%),[7],42%
same,Population Fragmented Nuclei (%),[7],23%
same,Population Healthy Nuclei (%),[7],55%
same,Population Hoechst High Intensity Objects (%),[7],15%
same,Population Membrane Permeable-Phenotype (%),[7],12%
same,Population Mitochondria Different-Phenotype (%),[7],16%
same,Population Mitotic Cells (%),[7],57%
same,Population Normal (%),[7],84%
same,Population Pyknosed Nuclei (%),[7],21%
same,Population Tubulin-Different-Phenotype (%),[7],61%
same,Total Cell Count,[7],116
same,Population Apoptotic (%),[8],95%
same,Population Fragmented Nuclei (%),[8],30%
same,Population Healthy Nuclei (%),[8],33%
same,Population Hoechst High Intensity Objects (%),[8],14%
same,Population Membrane Permeable-Phenotype (%),[8],55%
same,Population Mitochondria Different-Phenotype (%),[8],55%
same,Population Mitotic Cells (%),[8],4%
same,Population Normal (%),[8],85%
same,Population Pyknosed Nuclei (%),[8],36%
same,Population Tubulin-Different-Phenotype (%),[8],65%
same,Total Cell Count,[8],87
same,Population Apoptotic (%),[9],62%
same,Population Fragmented Nuclei (%),[9],39%
same,Population Healthy Nuclei (%),[9],46%
same,Population Hoechst High Intensity Objects (%),[9],10%
same,Population Membrane Permeable-Phenotype (%),[9],22%
same,Population Mitochondria Different-Phenotype (%),[9],7%
same,Population Mitotic Cells (%),[9],37%
same,Population Normal (%),[9],89%
same,Population Pyknosed Nuclei (%),[9],13%
same,Population Tubulin-Different-Phenotype (%),[9],40%
same,Total Cell Count,[9],129
same,Population Apoptotic (%),[10],66%
same,Population Fragmented Nuclei (%),[10],30%
same,Population Healthy Nuclei (%),[10],67%
same,Population Hoechst High Intensity Objects (%),[10],4%
same,Population Membrane Permeable-Phenotype (%),[10],24%
same,Population Mitochondria Different-Phenotype (%),[10],5%
same,Population Mitotic Cells (%),[10],33%
same,Population Normal (%),[10],95%
same,Population Pyknosed Nuclei (%),[10],2%
same,Population Tubulin-Different-Phenotype (%),[10],41%
same,Total Cell Count,[10],115
same,Population Apoptotic (%),[11],53%
same,Population Fragmented Nuclei (%),[11],39%
same,Population Healthy Nuclei (%),[11],36%
same,Population Hoechst High Intensity Objects (%),[11],13%
same,Population Membrane Permeable-Phenotype (%),[11],31%
same,Population Mitochondria Different-Phenotype (%),[11],21%
same,Population Mitotic Cells (%),[11],46%
same,Population Normal (%),[11],86%
same,Population Pyknosed Nuclei (%),[11],24%
same,Population Tubulin-Different-Phenotype (%),[11],73%
same,Total Cell Count,[11],122
same,Population Apoptotic (%),[12],50%
same,Population Fragmented Nuclei (%),[12],43%
same,Population Healthy Nuclei (%),[12],44%
same,Population Hoechst High Intensity Objects (%),[12],16%
same,Population Membrane Permeable-Phenotype (%),[12],32%
same,Population Mitochondria Different-Phenotype (%),[12],19%
same,Population Mitotic Cells (%),[12],50%
same,Population Normal (%),[12],83%
same,Population Pyknosed Nuclei (%),[12],11%
same,Population Tubulin-Different-Phenotype (%),[12],48%
same,Total Cell Count,[12],83
